{
  "source": "paper PMC8842743",
  "about": "(Journal of Alzheimer's Disease Reports, 2022)",
  "key": {"[1]": {"biological_target": "Porcine gastric mucosa pepsin (Sus scrofa, UniProt P00791)", "sequence (P00791 60-385)": "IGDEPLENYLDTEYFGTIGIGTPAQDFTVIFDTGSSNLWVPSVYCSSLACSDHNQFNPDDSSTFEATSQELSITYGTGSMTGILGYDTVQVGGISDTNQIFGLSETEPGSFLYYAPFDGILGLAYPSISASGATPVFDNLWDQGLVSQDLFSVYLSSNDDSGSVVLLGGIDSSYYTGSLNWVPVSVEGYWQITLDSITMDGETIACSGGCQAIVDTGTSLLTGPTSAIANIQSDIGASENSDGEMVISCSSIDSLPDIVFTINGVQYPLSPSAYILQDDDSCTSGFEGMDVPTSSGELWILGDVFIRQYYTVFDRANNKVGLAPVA", "assay": "Pepsin FRET assay", "type": "biochemical", "details": "read-out: Pepsin FRET Assay Absolute IC50; n = 2; value (SD)"}, "[2]": {"assay": "Plasma and CSF pharmacokinetics in beagle dogs", "type": "in vivo, dog"}, "[3]": {"system": "Aβ1-x in plasma and CSF of beagle dogs", "assay": "Pharmacodynamics in cannulated beagle dogs", "type": "in vivo, dog", "details": "1.5 mg/kg oral", "procedure,_shortened": "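Six male cannulated beagle dogs received a single 1.5 mg/kg oral dose in 1% hydroxyethylcellulose. Plasma was sampled pre-dose and at 0.5–48 h. CSF was sampled 0.5 h pre-dose (baseline) and at 3, 6, 9, 24 and 48 h. Aβ1–x was measured by sandwich ELISA (m266.2 capture, biotinylated 3D6 reporter), averaged across dogs and expressed relative to baseline. Statistics: ANOVA with Tukey post hoc.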"}, "[4]": {"system": "CSF Aβ1–40, Aβ1–42, sAβPPα, sAβPPβ in healthy subjects", "assay": "Clinical multiple-dose CSF pharmacodynamics", "type": "in vivo, human"}, "[5]": {"system": "Aβ1-x, C99, sAβPPβ in PDAPP mice", "assay": "In vivo pharmacodynamics in PDAPP mice", "parameters": "species or system mouse", "details": "3.0 mg/kg oral", "procedure,_shortened": "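Young (2–3 months) female PDAPP mice (n = 6–8 per group) got a single oral gavage of vehicle (7% Pharmasolve, 10 mL/kg) or 0.3, 1.0 or 3.0 mg/kg. Hippocampal and cortical Aβ1–x, C99 and sAβPPβ were measured in brain extracts 3 h post-dose. In a time course (3.0 mg/kg, n = 6), hippocampal and CSF Aβ1–x were measured at 3, 6, 9 and 12 h. Statistics: ANOVA, then Tukey post hoc, p < 0.05.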"}, "[6]": {"assay": "Dog plasma protein binding", "type": "in vitro ADME", "details": "equilibrium dialysis of dog plasma", "procedure,_shortened": "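Fraction unbound was determined in vitro by equilibrium dialysis of mouse brain homogenate or dog plasma. Unbound concentrations were derived by multiplying the total measured concentrations by this fraction unbound.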"}, "[7]": {"assay": "Clinical multiple-dose pharmacokinetics", "type": "in vivo, human", "details": "for AUCτ,ss / CLR / t1/2 / tmax: day 14; for AUCτ,ss / CLR / t1/2 / Cmax: geometric mean (CV%); for tmax: median (range); for Cmax: day 14 steady state", "procedure,_shortened": "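Healthy subjects took daily oral doses for 14 days. Plasma was sampled up to 24 h after the first dose, before the day-14 dose and up to 120 h after it, plus pre-dose troughs every 2 days to assess steady state. Clearance, apparent volume, tmax and t1/2 were reported. Accumulation ratio = AUCτ,ss divided by first-dose AUCτ, per subject.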"}, "[8]": {"details": "1 mg daily for 14 days, 24 h after final dose"}, "[9]": {"details": "26 mg daily for 14 days, samples below LLOQ assigned one-half the LLOQ"}},
  "data": [
    {"smiles": "COc1cnc(C(=O)Nc2ccc(F)c([C@]34CN(c5ncc(F)cn5)C[C@H]3CSC(N)=N4)c2)cn1", "note": "[LY3202626]", "values": [
      {"measurement": "IC50", "setting": "[1]", "result": "> 14", "unit": "µM"},
      {"measurement": "mean CSF AUC (3–9 h)", "setting": "[2]; 1.5 mg/kg oral", "result": 0.025, "unit": "µM·h"},
      {"measurement": "mean free plasma AUC (3–9 h)", "setting": "[2]; 1.5 mg/kg oral", "result": 0.028, "unit": "µM·h"},
      {"measurement": "plasma AUC(0-∞)", "setting": "[2]; 1.5 mg/kg oral, mean±SD", "result": "10.812 ± 5.195", "unit": "µM·h"},
      {"measurement": "Cmax", "setting": "[2]; read-out: maximum plasma concentration (Cmax), 1.5 mg/kg oral, mean±SD", "result": "2990 ± 750", "unit": "nM"},
      {"measurement": "time CSF Aβ1-x remained significantly suppressed after dosing", "setting": "[3]", "result": 24, "unit": "h"},
      {"measurement": "maximal reduction of CSF Aβ1-x", "setting": "[3]; 9 h time point", "result": "~80", "unit": "%"},
      {"measurement": "reduction of plasma Aβ1-x", "setting": "[3]; 48 h time point", "result": "approximately 40%"},
      {"measurement": "suppression of plasma Aβ1-x levels", "setting": "[3]; by 2 h after dosing, vs baseline", "result": "up to 80%"},
      {"measurement": "decrease in CSF Aβ1–40 from baseline", "setting": "[4]; [8]", "result": "approximately 50%"},
      {"measurement": "decrease in CSF Aβ1–42 from baseline", "setting": "[4]; [8]", "result": "approximately 50%"},
      {"measurement": "lowering of CSF Aβ species, modeling of the clinical data", "setting": "[4]; 12 mg QD", "result": "at least 90%"},
      {"measurement": "increase in CSF sAβPPα from baseline", "setting": "[4]; 26 mg daily for 14 days", "result": 111, "unit": "%"},
      {"measurement": "reduction in CSF sAβPPβ from baseline", "setting": "[4]; 26 mg daily for 14 days", "result": 92.7, "unit": "%"},
      {"measurement": "reduction in CSF Aβ1–40 from baseline", "setting": "[4]; [9]", "result": "approximately 94%"},
      {"measurement": "reduction in CSF Aβ1–42 from baseline", "setting": "[4]; [9]", "result": "approximately 94%"},
      {"measurement": "decrease in CSF sAβPPβ", "setting": "[4]; multiple doses of 6 mg", "result": "more than 70%"},
      {"measurement": "Cortex C99 decrease vs vehicle", "setting": "[5]; 3 h", "result": 65, "unit": "%"},
      {"measurement": "Cortex sAβPPβ decrease vs vehicle", "setting": "[5]; 3 h", "result": 34, "unit": "%"},
      {"measurement": "CSF Aβ1-X reduction vs vehicle, time course", "setting": "[5]; 3 hrs", "result": 75, "unit": "%"},
      {"measurement": "dog plasma free fraction", "setting": "[6]", "result": 0.009},
      {"measurement": "AUCτ,ss", "setting": "[7]; multiple dose 1 mg", "result": "38.6 (25) ng·h/mL"},
      {"measurement": "CLR", "setting": "[7]; multiple dose 1 mg", "result": "1.61 (46) L/h"},
      {"measurement": "t1/2", "setting": "[7]; multiple dose 1 mg", "result": "33.1 (38) h"},
      {"measurement": "tmax", "setting": "[7]; multiple dose 1 mg", "result": "4.04 (3.98–4.23) h"},
      {"measurement": "Cmax", "setting": "[7]; multiple dose 1 mg, n = 8", "result": "2.57 (25) ng/mL"},
      {"measurement": "AUCτ,ss", "setting": "[7]; multiple dose 6 mg", "result": "151 (54) ng·h/mL"},
      {"measurement": "CLR", "setting": "[7]; multiple dose 6 mg", "result": "1.09 (86) L/h"},
      {"measurement": "t1/2", "setting": "[7]; multiple dose 6 mg", "result": "38.1 (29) h"},
      {"measurement": "tmax", "setting": "[7]; multiple dose 6 mg", "result": "3.87 (1.95–4.00) h"},
      {"measurement": "Cmax", "setting": "[7]; multiple dose 6 mg, n = 9", "result": "11.2 (71) ng/mL"},
      {"measurement": "AUCτ,ss", "setting": "[7]; multiple dose 26 mg", "result": "1020 (50) ng·h/mL"},
      {"measurement": "CLR", "setting": "[7]; multiple dose 26 mg", "result": "1.29 (39) L/h"},
      {"measurement": "t1/2", "setting": "[7]; multiple dose 26 mg", "result": "46.3 (25) h"},
      {"measurement": "tmax", "setting": "[7]; multiple dose 26 mg", "result": "4.03 (2.00–5.78) h"},
      {"measurement": "Cmax", "setting": "[7]; multiple dose 26 mg, n = 9", "result": "72.8 (61) ng/mL"}
    ]}
  ]
}
